# ChEMBL document CHEMBL1268848, “Selenium-containing analogs of SAHA induce cytotoxicity in lung cancer cells” (Bioorg Med Chem Lett, 2010)
# Activity calls are given as the source filed them. No cut-off for these calls is given here.
# How the values were obtained:
# [1] = species on record: Homo sapiens; conditions: at 5 µM
# [2] = system: NCI-H460; experiment: Cytotoxicity against human NCI-H460 by SRB assay; type: functional, cell-based
# [3] = system: NCI-H1299; experiment: Cytotoxicity against human NCI-H1299 by SRB assay; type: functional, cell-based
# [4] = system: NCI-H2126; experiment: Cytotoxicity against human NCI-H2126 by SRB assay; type: functional, cell-based
# [5] = system: A549; experiment: Induction of autophagy in human A549 cells assessed as increase in LC3II after 3 hrs relative to control; type: functional, cell-based
# Method in brief: (§1)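 A549 cells given 5 μM compound, with DMSO-treated controls, and harvested at times from 0 to 24 h. Lysis buffer: 20 mM Tris pH 7.4, 150 mM NaCl, 1 mM EDTA/EGTA, 1% Triton X-100, NaF, Na3VO4 and protease inhibitors, 10 min at 4°C. 10 μg protein run on SDS-PAGE and immunoblotted for LC3B, with actin as loading reference.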
# [6] = Cytotoxicity against human H441 by SRB assay; type: functional; conditions: NCI-H441
# [7] = system: NCI-H23; experiment: Cytotoxicity against human NCI-H23 by SRB assay; type: functional, cell-based
# [8] = target: RAC-alpha serine/threonine-protein kinase (Homo sapiens) (UniProt P31749); experiment: Inhibition of AKT phosphorylation in human A549 at 5 uM after 24 hrs by Western blot analysis; type: functional
# Method in brief: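 A549 cells treated 24 h with 5 μM compound, with DMSO controls. Lysed in Tris pH 7.4/NaCl/EDTA/EGTA/1% Triton X-100 buffer containing NaF, Na3VO4 and protease inhibitors, 10 min at 4°C, then cleared at 14,000 xg. 10 μg protein by BCA run on SDS-PAGE and blotted to PVDF. Probed with anti-pAKT and compared with pan-AKT.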
# [9] = system: A549; experiment: Induction of autophagy in human A549 cells assessed as increase in LC3II after 24 hrs relative to control; type: functional, cell-based
# Method in brief: as §1
# [10] = system: NCI-H522; experiment: Cytotoxicity against human NCI-H522 by SRB assay; type: functional, cell-based
# Method in brief: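 SRB cytotoxicity assay after 24 h drug exposure. Cells grown in DMEM with 10% FBS and penicillin/streptomycin at 37 °C under 5% CO2. Compounds taken from 10 mM DMSO stocks and diluted in medium over 0.1–50 μM, final DMSO 0.2%, with DMSO-only controls. IC50 obtained by non-linear regression of dose-response curves.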
# [11] = system: A549; experiment: Cytotoxicity against human A549 cells by SRB assay; type: functional, cell-based
# [12] = system: NCI-H226; experiment: Cytotoxicity against human NCI-H226 by SRB assay; type: functional, cell-based
# RAC-alpha serine/threonine-protein kinase (Homo sapiens), sequence (P31749 whole entry): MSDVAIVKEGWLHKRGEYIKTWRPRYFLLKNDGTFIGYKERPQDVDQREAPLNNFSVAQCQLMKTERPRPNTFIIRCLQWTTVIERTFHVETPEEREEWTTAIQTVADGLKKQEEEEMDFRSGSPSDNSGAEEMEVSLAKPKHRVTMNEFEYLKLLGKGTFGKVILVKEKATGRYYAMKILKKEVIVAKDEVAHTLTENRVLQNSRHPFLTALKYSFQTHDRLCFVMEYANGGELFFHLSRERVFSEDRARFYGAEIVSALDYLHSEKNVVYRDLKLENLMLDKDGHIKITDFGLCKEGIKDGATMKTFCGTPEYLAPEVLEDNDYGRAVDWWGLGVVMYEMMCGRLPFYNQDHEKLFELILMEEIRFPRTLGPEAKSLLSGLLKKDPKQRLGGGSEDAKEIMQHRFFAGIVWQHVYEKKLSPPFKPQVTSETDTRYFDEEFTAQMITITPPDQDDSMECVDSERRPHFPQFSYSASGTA
inhibition [8],SMILES,inhibition [1],IC50 [2] [nM],IC50 [3] [nM],IC50 [4] [nM],Activity [5],IC50 [6] [nM],IC50 [7] [nM],Activity [9],IC50 [10] [nM],IC50 [11] [nM],IC50 [12] [nM]
Active,O=C(CCCCC[Se][Se]CCCCCC(=O)Nc1ccccc1)Nc1ccccc1,Active,2130,438,1090,Active,92,279,Active,188,370,1730
inactive,O=C(CCCCCCC(=O)Nc1ccccc1)NO [VORINOSTAT],–,–,–,–,inactive,–,–,–,832,–,–

SMILES,inhibition [8],inhibition [1],IC50 [2] [nM],IC50 [3] [nM],IC50 [4] [nM],Activity [5],IC50 [6] [nM],IC50 [7] [nM],Activity [9],IC50 [10] [nM],IC50 [11] [nM],IC50 [12] [nM]
N#C[Se]CCCCCC(=O)Nc1ccccc1,Active,Active,1460,923,928,Active,449,271,Active,779,653,1050
